These results are taken from ChEMBL document CHEMBL3286317, “Synthesis and biological evaluation of a unique heparin mimetic hexasaccharide for structure-activity relationship studies” (J Med Chem, 2014).

Calls of active or inactive are those of the source. No cut-off for these calls is given here.

Experiment [1] addresses Stromal cell-derived factor 1 (Homo sapiens, UniProt P48061). The experiment is described as follows: Binding affinity to human recombinant CXCL12 by surface plasmon resonance assay. In outline:
(§1)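 Biotinylated low-molecular-weight heparin was captured on a neutravidin surface. Protein at varying concentrations was mixed with a hexasaccharide dilution series and injected. Free protein was read from a quadratic slope-vs-concentration standard curve. KD = [P_free][H_total]/[P_bound], averaged over three hexasaccharide concentrations.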
A general note: Surface plasmon resonance follows binding to a sensor surface in real time, without labels.

A further experiment concerns the target Sonic hedgehog protein (Homo sapiens, UniProt Q15465). Briefly: Binding affinity to human recombinant Shh by surface plasmon resonance assay. In outline:
as §1

For experiment [2], the target named is T1, Heparanase (Homo sapiens) (UniProt Q9Y251).
T1 sequence (whole entry): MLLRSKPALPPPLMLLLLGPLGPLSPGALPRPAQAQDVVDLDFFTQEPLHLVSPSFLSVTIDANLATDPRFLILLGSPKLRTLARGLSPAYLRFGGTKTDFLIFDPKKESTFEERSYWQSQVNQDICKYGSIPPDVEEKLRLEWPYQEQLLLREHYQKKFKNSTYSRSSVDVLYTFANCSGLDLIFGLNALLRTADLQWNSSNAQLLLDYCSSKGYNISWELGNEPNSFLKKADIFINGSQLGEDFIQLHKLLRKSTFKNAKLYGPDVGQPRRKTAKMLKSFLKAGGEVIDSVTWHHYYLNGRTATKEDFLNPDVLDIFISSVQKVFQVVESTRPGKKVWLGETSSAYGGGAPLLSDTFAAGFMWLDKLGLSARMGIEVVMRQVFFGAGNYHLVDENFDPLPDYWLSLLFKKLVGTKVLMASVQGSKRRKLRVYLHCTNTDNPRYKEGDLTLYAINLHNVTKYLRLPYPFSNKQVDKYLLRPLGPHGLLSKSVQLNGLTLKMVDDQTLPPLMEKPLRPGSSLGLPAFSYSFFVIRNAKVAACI
Briefly: Inhibition of recombinant heparanase (unknown origin) using biotin-cryptate-labeled heparan sulfate as substrate at 8.3 mg/ml preincubated for 15 mins prior to substrate challenge by TR-FRET assay. In outline: (§2)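 Recombinant heparanase was preincubated with compound at various concentrations for 15 min at 37 °C. It was then added to biotin-cryptate-labeled heparan sulfate substrate with streptavidin-XL665 for 1 h at 37 °C. Read-out was TR-FRET between europium cryptate and XL665.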
In general terms: Time-resolved FRET reads energy transfer from a long-lived donor to a nearby acceptor.

For experiment [3], the target named is T1, Heparanase (Homo sapiens). The experiment is described as follows: Inhibition of recombinant heparanase (unknown origin) using biotin-cryptate-labeled heparan sulfate as substrate at 0.03 to 8 mg/ml preincubated for 15 mins prior to substrate challenge by TR-FRET assay. In outline: as §2
Experiment [4] concerns the target Fibroblast growth factor 1 (Homo sapiens, UniProt P05230). The experiment is described as follows: Binding affinity to human recombinant FGF1 by surface plasmon resonance assay. In outline:
as §1

A short description of experiment [5]: Binding affinity to human recombinant IL-23 by surface plasmon resonance assay. In outline:
as §1

The next experiment deals with T2, Interferon gamma (Homo sapiens, UniProt P01579).
T2 sequence (P01579 whole entry): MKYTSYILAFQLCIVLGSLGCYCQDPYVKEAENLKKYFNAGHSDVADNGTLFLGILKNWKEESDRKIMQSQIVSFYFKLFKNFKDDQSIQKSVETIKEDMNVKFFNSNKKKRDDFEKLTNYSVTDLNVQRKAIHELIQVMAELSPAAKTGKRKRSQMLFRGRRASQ
The experiment is described as follows: Binding affinity to human recombinant IFN-gamma by surface plasmon resonance assay. In outline: as §1

Experiment [6] concerns the target T3, Secreted frizzled-related protein 1 (Homo sapiens, UniProt Q8N474).
T3 sequence (Q8N474 whole entry): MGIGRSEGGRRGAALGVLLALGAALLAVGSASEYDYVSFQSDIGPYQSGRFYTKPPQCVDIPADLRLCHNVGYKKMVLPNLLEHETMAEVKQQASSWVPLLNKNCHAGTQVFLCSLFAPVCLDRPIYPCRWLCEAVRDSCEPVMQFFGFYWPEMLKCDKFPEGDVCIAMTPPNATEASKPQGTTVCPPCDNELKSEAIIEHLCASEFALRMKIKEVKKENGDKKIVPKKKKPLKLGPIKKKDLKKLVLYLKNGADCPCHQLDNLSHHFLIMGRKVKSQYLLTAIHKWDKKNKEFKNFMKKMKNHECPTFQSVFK
Briefly: Binding affinity to human recombinant sFRP1 by surface plasmon resonance assay. In outline:
as §1

For a further experiment, the target named is T4, Platelet factor 4 (Homo sapiens, UniProt P02776).
T4 sequence (P02776 whole entry): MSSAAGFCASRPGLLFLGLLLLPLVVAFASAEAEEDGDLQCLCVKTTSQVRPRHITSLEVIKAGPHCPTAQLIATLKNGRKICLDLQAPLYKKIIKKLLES
The experiment is described as follows: Binding affinity to human recombinant CXCL4 by surface plasmon resonance assay. In outline:
as §1

The target in the next experiment is C-C motif chemokine 2 (Homo sapiens, UniProt P13500). The experiment is described as follows: Binding affinity to human recombinant CCL2 by surface plasmon resonance assay. In outline: as §1
For a further experiment, the target named is Protein Wnt-3a (Homo sapiens, UniProt P56704). Briefly: Binding affinity to human recombinant WNT3A by surface plasmon resonance assay. In outline:
as §1

The target in experiment [7] is T1, Heparanase (Homo sapiens). Briefly: Inhibition of recombinant heparanase (unknown origin) using biotin-cryptate-labeled heparan sulfate as substrate at 4.2 mg/ml preincubated for 15 mins prior to substrate challenge by TR-FRET assay. In outline:
as §2

Chain of Sonic hedgehog protein (Q15465 24-197 limits assumed): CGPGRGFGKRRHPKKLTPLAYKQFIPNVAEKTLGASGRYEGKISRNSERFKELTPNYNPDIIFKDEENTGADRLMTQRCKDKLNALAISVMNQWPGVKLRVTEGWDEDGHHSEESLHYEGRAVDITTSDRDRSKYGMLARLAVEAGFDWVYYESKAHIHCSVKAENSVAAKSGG
Chain of Stromal cell-derived factor 1 (P48061 whole entry): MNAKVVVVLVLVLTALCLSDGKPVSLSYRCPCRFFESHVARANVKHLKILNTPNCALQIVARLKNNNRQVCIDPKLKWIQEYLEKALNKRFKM
Chain of Protein Wnt-3a (P56704 whole entry): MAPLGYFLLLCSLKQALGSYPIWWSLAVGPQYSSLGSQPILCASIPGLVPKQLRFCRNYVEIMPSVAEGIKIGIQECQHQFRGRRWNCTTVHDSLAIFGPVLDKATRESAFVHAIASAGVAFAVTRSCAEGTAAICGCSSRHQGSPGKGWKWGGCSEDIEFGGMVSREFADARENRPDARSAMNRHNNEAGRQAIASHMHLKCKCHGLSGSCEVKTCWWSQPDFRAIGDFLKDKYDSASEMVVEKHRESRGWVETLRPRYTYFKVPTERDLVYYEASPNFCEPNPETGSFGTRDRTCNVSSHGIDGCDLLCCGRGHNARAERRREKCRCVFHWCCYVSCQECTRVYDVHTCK
Chain of C-C motif chemokine 2 (P13500 whole entry): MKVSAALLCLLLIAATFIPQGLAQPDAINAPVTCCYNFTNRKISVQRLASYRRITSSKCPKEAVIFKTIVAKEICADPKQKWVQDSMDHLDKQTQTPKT
Chain of Fibroblast growth factor 1 (P05230 whole entry): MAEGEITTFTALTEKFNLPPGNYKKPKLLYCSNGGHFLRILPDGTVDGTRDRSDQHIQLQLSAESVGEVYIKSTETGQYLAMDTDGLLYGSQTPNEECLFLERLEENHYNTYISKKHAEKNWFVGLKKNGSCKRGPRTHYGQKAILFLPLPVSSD

`CCCCCO[C@H]1O[C@H](COS(=O)(=O)O)[C@@H](O[C@@H]2O[C@@H](C(=O)O)[C@@H](O[C@H]3O[C@H](COS(=O)(=O)O)[C@@H](O[C@@H]4O[C@@H](C(=O)O)[C@@H](O[C@H]5O[C@H](COS(=O)(=O)O)[C@@H](O[C@@H]6O[C@@H](C(=O)O)[C@@H](O)[C@H](O)[C@H]6OS(=O)(=O)O)[C@H](O)[C@H]5NC(C)=O)[C@H](O)[C@H]4OS(=O)(=O)O)[C@H](O)[C@H]3NC(C)=O)[C@H](O)[C@H]2OS(=O)(=O)O)[C@H](O)[C@H]1NC(C)=O`: the Kd in experiment [1] amounted to 77 µM; on Sonic hedgehog protein, 27 µM. In addition, the Imax in [2] was determined as 30.7%. In addition, the inhibition entry in experiment [3] was “Active”.
Take `NCCCCCO[C@H]1O[C@H](CO)[C@@H](O[C@@H]2O[C@@H](C(=O)O)[C@@H](O[C@H]3O[C@H](CO)[C@@H](O[C@@H]4O[C@@H](C(=O)O)[C@@H](O[C@H]5O[C@H](CO)[C@@H](O[C@@H]6O[C@@H](C(=O)O)[C@@H](O)[C@H](O)[C@H]6OS(=O)(=O)O)[C@H](O)[C@H]5NS(=O)(=O)O)[C@H](O)[C@H]4OS(=O)(=O)O)[C@H](O)[C@H]3NS(=O)(=O)O)[C@H](O)[C@H]2OS(=O)(=O)O)[C@H](O)[C@H]1NS(=O)(=O)O`: the Kd was determined as 8 µM in [4]; 7 µM in [5]; 10 µM at Interferon gamma; 122 µM on Sonic hedgehog protein; 9 µM in [6]. Moreover, the inhibition result in experiment [3] was “Active”.
In the case of `CCCCCO[C@H]1O[C@H](COS(=O)(=O)O)[C@@H](O[C@@H]2O[C@@H](C(=O)O)[C@@H](O[C@H]3O[C@H](COS(=O)(=O)O)[C@@H](O[C@@H]4O[C@@H](C(=O)O)[C@@H](O[C@H]5O[C@H](COS(=O)(=O)O)[C@@H](O[C@@H]6O[C@@H](C(=O)O)[C@@H](O)[C@H](O)[C@H]6OS(=O)(=O)O)[C@H](O)[C@H]5NC(C)=O)[C@H](O)[C@H]4OS(=O)(=O)O)[C@H](O)[C@H]3NS(=O)(=O)O)[C@H](O)[C@H]2O)[C@H](O)[C@H]1NC(C)=O`, the Kd amounted to 4 µM in experiment [5]; 7 µM on Interferon gamma; 24 µM in experiment [1]; 3 µM on Platelet factor 4; 61 µM at C-C motif chemokine 2; 18 µM on Protein Wnt-3a. Further, the dissociation constant Kd at Sonic hedgehog protein turned out to be 23 µM. Moreover, the Imax in experiment [7] was 47.2%.

As usually defined, the Kd is the free concentration of one partner at which half of the binding sites on the other are occupied at equilibrium, for simple one-to-one binding.
